≈ marks a conversion by molar mass, not a printed value.
Columns and labels:
Type in all cases: functional
Streptococcus pneumoniae [1] = assay: Antimicrobial activity against Streptococcus pneumoniae isolate 3587 by agar dilution method
Streptococcus pneumoniae [2] = assay: Antimicrobial activity against Streptococcus pneumoniae 1 by time-kill analysis
How it was run: (§1)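 Time-kill in cation-adjusted Mueller-Hinton broth with 5% lysed horse blood; inocula 5 × 105 to 5 × 10^6 CFU/ml; drugs at MIC, 2× and 4× MIC; 35°C shaking water bath; viable counts at 0, 3, 6, 12 and 24 h. Bactericidal if ≥3 log10 CFU/ml (99.9%) reduction from original inoculum; 90% and 99% killing also scored.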

Streptococcus pneumoniae [3] = assay: Antimicrobial activity against Streptococcus pneumoniae 19A by agar dilution method
How it was run: (§2)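 Agar dilution MIC on Mueller-Hinton agar with 5% sheep blood, inocula 10^4 CFU/spot; amoxicillin-clavulanate combined 1:2; S. pneumoniae ATCC 49619 quality control each run.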

Streptococcus pneumoniae [4] = assay: Antimicrobial activity against Streptococcus pneumoniae isolate 1055 by agar dilution method
Streptococcus pneumoniae [5] = assay: Antimicrobial activity against Streptococcus pneumoniae 9 by time-kill analysis; how it was run: as §1
Streptococcus pneumoniae [6] = assay: Antimicrobial activity against Streptococcus pneumoniae isolate 2688 by agar dilution method; how it was run: as §2
Streptococcus pneumoniae [7] = assay: Antimicrobial activity against Streptococcus pneumoniae isolate 3263 by agar dilution method
Streptococcus pneumoniae [8] = assay: Antimicrobial activity against penicillin-susceptible Streptococcus pneumoniae by agar dilution method
Streptococcus pneumoniae [9] = assay: Antimicrobial activity against Streptococcus pneumoniae isolate 37 by agar dilution method; how it was run: as §2
Streptococcus pneumoniae [10] = assay: Antimicrobial activity against Streptococcus pneumoniae 6 by time-kill analysis
How it was run: as §1, with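 “12,” for “12 and”, “=” for “if”, “drop” for “reduction”, “90%/99%/99.9%” for “90% and 99%”, “scored per strain.” for “also scored.”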

Streptococcus pneumoniae [11] = assay: Antimicrobial activity against Streptococcus pneumoniae isolate 2880 by agar dilution method; how it was run: as §2
Streptococcus pneumoniae [12] = assay: Antimicrobial activity against Streptococcus pneumoniae isolate 1384 by agar dilution method; how it was run: as §2
Streptococcus pneumoniae [13] = assay: Antimicrobial activity against Streptococcus pneumoniae isolate 2874 by agar dilution method; how it was run: as §2
Streptococcus pneumoniae [14] = assay: Antimicrobial activity against Streptococcus pneumoniae isolate 1394 by agar dilution method
Streptococcus pneumoniae [15] = assay: Antimicrobial activity against Streptococcus pneumoniae isolate 1424 by agar dilution method; how it was run: as §2
Streptococcus pneumoniae [16] = assay: Antimicrobial activity against Streptococcus pneumoniae isolate 2617 by agar dilution method; how it was run: as §2
Streptococcus pneumoniae [17] = assay: Antimicrobial activity against Streptococcus pneumoniae isolate 3260 by agar dilution method
Streptococcus pneumoniae [18] = assay: Antimicrobial activity against Streptococcus pneumoniae 12 by time-kill analysis
How it was run: as §1, with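 “12,” for “12 and”, “=” for “if”, “drop” for “reduction”, “90%/99%/99.9%” for “90% and 99%”, “scored per strain.” for “also scored.”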

Streptococcus pneumoniae [19] = assay: Antimicrobial activity against Streptococcus pneumoniae 7 by time-kill analysis
How it was run: as §1, with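 “12,” for “12 and”, “=” for “if”, “drop” for “reduction”, “90%/99%/99.9%” for “90% and 99%”, “scored per strain.” for “also scored.”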

Streptococcus pneumoniae [20] = assay: Antimicrobial activity against Streptococcus pneumoniae 3 by time-kill analysis
How it was run: as §1, with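 “12,” for “12 and”, “=” for “if”, “drop” for “reduction”, “90%/99%/99.9%” for “90% and 99%”, “scored per strain.” for “also scored.”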

Streptococcus pneumoniae [21] = assay: Antimicrobial activity against Streptococcus pneumoniae isolate 3282 by agar dilution method
Streptococcus pneumoniae [22] = assay: Antimicrobial activity against penicillin-intermediate Streptococcus pneumoniae by agar dilution method
Streptococcus pneumoniae [23] = assay: Antimicrobial activity against Streptococcus pneumoniae isolate 3346 by agar dilution method
Streptococcus pneumoniae [24] = assay: Antimicrobial activity against Streptococcus pneumoniae isolate 3791 by agar dilution method; how it was run: as §2
Streptococcus pneumoniae [25] = assay: Antimicrobial activity against Streptococcus pneumoniae isolate 3681 by agar dilution method; how it was run: as §2
Streptococcus pneumoniae [26] = assay: Antimicrobial activity against Streptococcus pneumoniae isolate 4755 by agar dilution method; how it was run: as §2
Streptococcus pneumoniae [27] = assay: Antimicrobial activity against Streptococcus pneumoniae isolate 1146 by agar dilution method; how it was run: as §2
Streptococcus pneumoniae [28] = assay: Antimicrobial activity against Streptococcus pneumoniae isolate 24 by agar dilution method
Streptococcus pneumoniae [29] = assay: Antimicrobial activity against Streptococcus pneumoniae isolate 3455 by agar dilution method
Streptococcus pneumoniae [30] = assay: Antimicrobial activity against Streptococcus pneumoniae isolate 4747 by agar dilution method; how it was run: as §2
Streptococcus pneumoniae [31] = assay: Antimicrobial activity against Streptococcus pneumoniae 5 by time-kill analysis; how it was run: as §1
Streptococcus pneumoniae [32] = assay: Antimicrobial activity against Streptococcus pneumoniae 8 by time-kill analysis
How it was run: as §1, with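 “12,” for “12 and”, “=” for “if”, “drop” for “reduction”, “90%/99%/99.9%” for “90% and 99%”, “scored per strain.” for “also scored.”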

Streptococcus pneumoniae [33] = assay: Antimicrobial activity against Streptococcus pneumoniae isolate 33 by agar dilution method; how it was run: as §2
Streptococcus pneumoniae [34] = assay: Antimicrobial activity against Streptococcus pneumoniae isolate 3481 by agar dilution method; how it was run: as §2
Streptococcus pneumoniae [35] = assay: Antimicrobial activity against Streptococcus pneumoniae isolate 1564 by agar dilution method
Streptococcus pneumoniae [36] = assay: Antimicrobial activity against Streptococcus pneumoniae isolate 2686 by agar dilution method; how it was run: as §2
Streptococcus pneumoniae [37] = assay: Antimicrobial activity against Streptococcus pneumoniae isolate 3458 by agar dilution method
Streptococcus pneumoniae [38] = assay: Antimicrobial activity against Streptococcus pneumoniae isolate 3275 by agar dilution method; how it was run: as §2
Streptococcus pneumoniae [39] = assay: Antimicrobial activity against Streptococcus pneumoniae isolate 1397 by agar dilution method; how it was run: as §2
Streptococcus pneumoniae [40] = assay: Antimicrobial activity against Streptococcus pneumoniae 4 by time-kill analysis
How it was run: as §1, with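 “12,” for “12 and”, “=” for “if”, “drop” for “reduction”, “90%/99%/99.9%” for “90% and 99%”, “scored per strain.” for “also scored.”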

Streptococcus pneumoniae [41] = assay: Antimicrobial activity against Streptococcus pneumoniae isolate 3374 by agar dilution method; how it was run: as §2
Streptococcus pneumoniae [42] = assay: Antimicrobial activity against Streptococcus pneumoniae 10 by time-kill analysis
How it was run: as §1, with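 “12,” for “12 and”, “=” for “if”, “drop” for “reduction”, “90%/99%/99.9%” for “90% and 99%”, “scored per strain.” for “also scored.”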

Streptococcus pneumoniae [43] = assay: Antimicrobial activity against Streptococcus pneumoniae isolate 1147 by agar dilution method; how it was run: as §2
Streptococcus pneumoniae [44] = assay: Antimicrobial activity against Streptococcus pneumoniae 11 by time-kill analysis
How it was run: as §1, with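 “12,” for “12 and”, “=” for “if”, “drop” for “reduction”, “90%/99%/99.9%” for “90% and 99%”, “scored per strain.” for “also scored.”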

Streptococcus pneumoniae [45] = assay: Antimicrobial activity against penicillin-resistant Streptococcus pneumoniae by agar dilution method; how it was run: as §2
Streptococcus pneumoniae [46] = assay: Antimicrobial activity against Streptococcus pneumoniae isolate 3412 by agar dilution method; how it was run: as §2
Streptococcus pneumoniae [47] = assay: Antimicrobial activity against Streptococcus pneumoniae 2 by time-kill analysis
How it was run: as §1, with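 “12,” for “12 and”, “=” for “if”, “drop” for “reduction”, “90%/99%/99.9%” for “90% and 99%”, “scored per strain.” for “also scored.”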

How did the MIC (Streptococcus pneumoniae [1]) turn out when `CO/N=C(\C(=O)N[C@@H]1C(=O)N2C(C(=O)O)=C(CSc3nc(=O)c(O)nn3C)CS[C@H]12)c1csc(N)n1` [CEFTRIAXONE] was run?
Its MIC is 1 µg/mL (≈ 1.8 µM).

And the MIC (Streptococcus pneumoniae [2])?
The MIC was 0.03 µg/mL (≈ 0.0541 µM).

What about the MIC50 (Streptococcus pneumoniae [3]) of the same compound?
The MIC50 was 2 µg/mL (≈ 3.61 µM).

What about the MIC90 (Streptococcus pneumoniae [3]) of the same compound?
Its MIC90 is 2 µg/mL (≈ 3.61 µM).

And the MIC (Streptococcus pneumoniae [4])?
Its MIC is 1 µg/mL (≈ 1.8 µM).

What about the MIC (Streptococcus pneumoniae [5]) of the same compound?
Its MIC is 0.12 µg/mL (≈ 0.216 µM).

What about the MIC (Streptococcus pneumoniae [6]) of the same compound?
The MIC was 4 µg/mL (≈ 7.21 µM).

What about the MIC (Streptococcus pneumoniae [7]) of the same compound?
The MIC was 1 µg/mL (≈ 1.8 µM).

What about the MIC50 (Streptococcus pneumoniae [8]) of the same compound?
Its MIC50 is 0.03 µg/mL (≈ 0.0541 µM).

And the MIC90 (Streptococcus pneumoniae [8])?
Its MIC90 is 0.06 µg/mL (≈ 0.108 µM).

And the MIC (Streptococcus pneumoniae [9])?
The MIC was 2 µg/mL (≈ 3.61 µM).

What about the MIC (Streptococcus pneumoniae [10]) of the same compound?
The MIC was 0.12 µg/mL (≈ 0.216 µM).

What about the MIC (Streptococcus pneumoniae [11]) of the same compound?
The MIC was 0.5 µg/mL (≈ 0.902 µM).

What about the MIC (Streptococcus pneumoniae [12]) of the same compound?
The MIC was 2 µg/mL (≈ 3.61 µM).

What about the MIC (Streptococcus pneumoniae [13]) of the same compound?
Its MIC is 2 µg/mL (≈ 3.61 µM).

What about the MIC (Streptococcus pneumoniae [14]) of the same compound?
Its MIC is 4 µg/mL (≈ 7.21 µM).

And the MIC (Streptococcus pneumoniae [15])?
The MIC was 4 µg/mL (≈ 7.21 µM).

And the MIC (Streptococcus pneumoniae [16])?
The MIC was 1 µg/mL (≈ 1.8 µM).

And the MIC (Streptococcus pneumoniae [17])?
Its MIC is 0.5 µg/mL (≈ 0.902 µM).

And the MIC (Streptococcus pneumoniae [18])?
The MIC was 1 µg/mL (≈ 1.8 µM).

And the MIC (Streptococcus pneumoniae [19])?
Its MIC is 2 µg/mL (≈ 3.61 µM).

And the MIC (Streptococcus pneumoniae [20])?
Its MIC is 0.25 µg/mL (≈ 0.451 µM).

What about the MIC (Streptococcus pneumoniae [21]) of the same compound?
The MIC was 0.5 µg/mL (≈ 0.902 µM).

And the MIC50 (Streptococcus pneumoniae [22])?
The MIC50 was 0.125 µg/mL (≈ 0.225 µM).

What about the MIC90 (Streptococcus pneumoniae [22]) of the same compound?
Its MIC90 is 1 µg/mL (≈ 1.8 µM).

What about the MIC (Streptococcus pneumoniae [23]) of the same compound?
Its MIC is 1 µg/mL (≈ 1.8 µM).

And the MIC (Streptococcus pneumoniae [24])?
The MIC was 1 µg/mL (≈ 1.8 µM).

What about the MIC (Streptococcus pneumoniae [25]) of the same compound?
The MIC was 1 µg/mL (≈ 1.8 µM).

And the MIC (Streptococcus pneumoniae [26])?
Its MIC is 2 µg/mL (≈ 3.61 µM).

And the MIC (Streptococcus pneumoniae [27])?
Its MIC is 2 µg/mL (≈ 3.61 µM).

What about the MIC (Streptococcus pneumoniae [28]) of the same compound?
The MIC was 2 µg/mL (≈ 3.61 µM).

What about the MIC (Streptococcus pneumoniae [29]) of the same compound?
The MIC was 1 µg/mL (≈ 1.8 µM).

What about the MIC (Streptococcus pneumoniae [30]) of the same compound?
The MIC was 2 µg/mL (≈ 3.61 µM).

And the MIC (Streptococcus pneumoniae [31])?
The MIC was 4 µg/mL (≈ 7.21 µM).

What about the MIC (Streptococcus pneumoniae [32]) of the same compound?
Its MIC is 2 µg/mL (≈ 3.61 µM).

What about the MIC (Streptococcus pneumoniae [33]) of the same compound?
Its MIC is 1 µg/mL (≈ 1.8 µM).

What about the MIC (Streptococcus pneumoniae [34]) of the same compound?
The MIC was 2 µg/mL (≈ 3.61 µM).

And the MIC (Streptococcus pneumoniae [35])?
The MIC was over 8 µg/mL.

What about the MIC (Streptococcus pneumoniae [36]) of the same compound?
The MIC was 2 µg/mL (≈ 3.61 µM).

And the MIC (Streptococcus pneumoniae [37])?
Its MIC is 1 µg/mL (≈ 1.8 µM).

What about the MIC (Streptococcus pneumoniae [38]) of the same compound?
The MIC was 0.25 µg/mL (≈ 0.451 µM).

And the MIC (Streptococcus pneumoniae [39])?
Its MIC is 4 µg/mL (≈ 7.21 µM).

And the MIC (Streptococcus pneumoniae [40])?
The MIC was 4 µg/mL (≈ 7.21 µM).

What about the MIC (Streptococcus pneumoniae [41]) of the same compound?
The MIC was 1 µg/mL (≈ 1.8 µM).

And the MIC (Streptococcus pneumoniae [42])?
Its MIC is 0.12 µg/mL (≈ 0.216 µM).

And the MIC (Streptococcus pneumoniae [43])?
Its MIC is 2 µg/mL (≈ 3.61 µM).

What about the MIC (Streptococcus pneumoniae [44]) of the same compound?
Its MIC is 4 µg/mL (≈ 7.21 µM).

What about the MIC50 (Streptococcus pneumoniae [45]) of the same compound?
The MIC50 was 1 µg/mL (≈ 1.8 µM).

What about the MIC90 (Streptococcus pneumoniae [45]) of the same compound?
Its MIC90 is 2 µg/mL (≈ 3.61 µM).

And the MIC (Streptococcus pneumoniae [46])?
The MIC was 2 µg/mL (≈ 3.61 µM).

What about the MIC (Streptococcus pneumoniae [47]) of the same compound?
Its MIC is 0.016 µg/mL (≈ 0.0289 µM).

Reference: ChEMBL document CHEMBL1649446, “Comparative antipneumococcal activities of sulopenem and other drugs” (2009)
